Experimental data from ChEMBL document CHEMBL1649064, “Antimalarial activity of novel 5-aryl-8-aminoquinoline derivatives” (J Med Chem, 2011).
≈ marks a conversion by molar mass, not a printed value. Calls of active or inactive are those of the source. The calls are words filed in the database; no cut-off is given here.

Tests used:
[1] = Half life in human microsomes by LC-MS/MS analysis; type: ADME, Microsome
Method in brief: (§1)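 Microsomal stability run on a robotic sample processor in 96-well format, following an internal SOP. Parent compound quantified by LC-MS/MS with fast LC gradient or isocratic methods.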

RAW264.7 = experiment: Cytotoxicity against mouse RAW264.7 cells after 24 hrs by MTT assay; type: cell-based; settings: RAW264.7, 24 h
Method in brief: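 Macrophage line from ATCC, seeded at 2.5 × 10⁴ cells/well and left ~12 h. Drug stocks in DMSO, serially diluted to 0.29-48 μg/mL/well. Exposure 24 h, then drug removed and fresh medium added for a further 24 h recovery. Viability read by MTT. Controls were no-cell background, untreated cells and 0.6% DMSO. Duplicate runs, IC50 from sigmoidal variable-slope fit.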

[2] = Therapeutic index, ratio of IC50 for mouse RAW264.7 cells to IC50 for mefloquine-resistant Plasmodium falciparum CDC Sierra Leone 1 D6; type: cell-based; settings: read-out: TI
Method in brief: (§2)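 RAW 264.7 macrophages seeded at 2.5 × 10⁴ cells/well and pre-incubated about 12 h. Exposed 24 h to 0.29-48 μg/mL of DMSO-dissolved drug, then drug removed, fresh medium added and 24 h recovery. Viability by MTT, with background, untreated and 0.6% DMSO controls. Duplicate runs, IC50 by sigmoidal variable-slope fit. Index is the macrophage IC50 over the P. falciparum IC50.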

Plasmodium falciparum [3] = experiment: Antimalarial activity against mefloquine-susceptible Plasmodium falciparum CDC Indochina 3 W2 after 48 hrs by [3H]hypoxanthine uptake assay; type: functional, organism-based
Method in brief: (§3)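 Compounds dissolved in DMSO, diluted 400-fold in RPMI 1640 with 25 mM Hepes, 32 mM NaHCO₃ and 10% Albumax I, then 2-fold serial dilutions over 11 concentrations. Parasites exposed 48 h at 37 °C under 5% O₂/5% CO₂/90% N₂, then [³H]-hypoxanthine added for a further 18 h. DNA harvested onto glass filters and counted. IC50 from a nonlinear regression logistic dose-response model.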

[4] = Therapeutic index, ratio of IC50 for mouse RAW264.7 cells to IC50 for mefloquine-susceptible Plasmodium falciparum CDC Indochina 3 W2; type: cell-based; settings: read-out: TI; method in brief: as §2
[5] = Half life in mouse microsomes by LC-MS/MS analysis; type: ADME, Microsome; method in brief: as §1
Plasmodium falciparum [6] = experiment: Antimalarial activity against mefloquine-resistant Plasmodium falciparum CDC Sierra Leone 1 D6 after 48 hrs by [3H]hypoxanthine uptake assay; type: functional, organism-based; method in brief: as §3
Plasmodium berghei [7] = experiment: Prophylactic antimalarial activity against Plasmodium berghei infected Exoerythrocytic mouse model at 320 mg/kg, po for 3 days; type: functional, organism-based; design: dose 320 mg/kg
Method in brief: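 Mice infected with P. berghei sporozoites by intravenous inoculation. Compound given orally daily for 3 days. Read-outs were cure and delay of patency.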

Plasmodium berghei [8] = experiment: Prophylactic antimalarial activity against Plasmodium berghei infected Exoerythrocytic mouse model; type: functional
Method in brief: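 Mice infected with P. berghei sporozoites by intravenous inoculation. Compounds given orally once daily for 3 days at up to 320 mg/kg/day. Read-out was cure and delay of patency in groups of 4 mice.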

Structure (SMILES) | half-life [1] | IC50 (RAW264.7) | selectivity ratio [2] | IC50 (Plasmodium falciparum [3]) | selectivity ratio [4] | half-life [5] | IC50 (Plasmodium falciparum [6]) | Activity (Plasmodium berghei [7]) | MAC (Plasmodium berghei [8]) | MTD (Plasmodium berghei [8])
COc1cccc(-c2c(OC)cc(NC(C)CCCN)c3nc(C(F)(F)F)cc(C)c23)c1.O=C(O)CCC(=O)O (stereo not drawn) | > 60 min | 1.5 µg/mL | 5 | 0.6 µg/mL | 2.5 | > 60 min | 0.3 µg/mL |  |  | 
COc1cc(NC(C)CCCN)c2nc(C(F)(F)F)cc(C)c2c1-c1ccccc1.O=C(O)CCC(=O)O (stereo not drawn) | > 60 min | 3.1 µg/mL | 1.11 | 1.4 µg/mL | 2.21 | > 60 min | 2.8 µg/mL | inactive | >960 mg/kg/day | 480 mg/kg/day
COc1cc(C)c2c(-c3cccc(C)c3)c(OC)cc(NC(C)CCCN)c2n1.O=C(O)CCC(=O)O (stereo not drawn) | > 60 min | 1.9 µg/mL | 1.46 | 0.7 µg/mL | 2.71 | > 60 min | 1.3 µg/mL | Active | 960 mg/kg/day | 960 mg/kg/day
COc1cc(NC(C)CCCN)c2nc(C(F)(F)F)cc(C)c2c1-c1cccc(C)c1.O=C(O)CCC(=O)O (stereo not drawn) | > 60 min | 1.8 µg/mL | 9 | 0.9 µg/mL | 2 | > 60 min | 0.2 µg/mL |  |  | 
COc1cc(NC(C)CCCNC(=O)OC(C)(C)C)c2nc(C(F)(F)F)cc(C)c2c1-c1ccc(C(F)(F)F)cc1 (stereo not drawn) | 30 min | > 48 µg/mL | > 36 | 1.4 µg/mL (≈ 2.39 µM) | > 34 | 16 min | 1.3 µg/mL (≈ 2.22 µM) | inactive | >960 mg/kg/day | >960 mg/kg/day
COc1cc(C)c2c(-c3ccccc3)c(OC)cc(NC(C)CCCN)c2n1.O=C(O)CCC(=O)O (stereo not drawn) | > 60 min | 1.9 µg/mL | 0.59 | 1.3 µg/mL | 1.46 | > 60 min | 3.2 µg/mL |  |  | 
COc1cccc(-c2c(OC)cc(NC(C)CCCNC(=O)OC(C)(C)C)c3nc(C(F)(F)F)cc(C)c23)c1 (stereo not drawn) | 9 min | > 80.2 µg/mL | > 267 | 0.6 µg/mL (≈ 1.1 µM) | > 134 | 8 min | 0.3 µg/mL (≈ 0.548 µM) | inactive | >960 mg/kg/day | >960 mg/kg/day
COc1cc(C)c2c(-c3cccc(C(F)(F)F)c3)c(OC)cc(NC(C)CCCN)c2n1.O=C(O)CCC(=O)O (stereo not drawn) | > 60 min | 1.3 µg/mL | 0.48 | 1.3 µg/mL | 1 | > 60 min | 2.7 µg/mL | inactive | >480 mg/kg/day | >480 mg/kg/day
COc1cc(NC(C)CCCN)c2nc(C(F)(F)F)cc(C)c2c1-c1cccc(C(F)(F)F)c1.O=C(O)CCC(=O)O (stereo not drawn) | > 60 min | 1.5 µg/mL | 1.07 | 0.5 µg/mL | 3 | > 60 min | 1.4 µg/mL |  |  | 
COc1cc(C)c2c(Oc3cccc(C(F)(F)F)c3)c(OC)cc(NC(C)CCCN)c2n1 (stereo not drawn) [TAFENOQUINE] | > 60 min | 5.9 µg/mL (≈ 12.7 µM) | 2.2 | 0.8 µg/mL (≈ 1.73 µM) | 7.38 | > 60 min | 2.7 µg/mL (≈ 5.83 µM) |  | 7.5 mg/kg/day | 120 mg/kg/day
COc1cc(NC(C)CCCNC(=O)OC(C)(C)C)c2nc(C(F)(F)F)cc(C)c2c1-c1cccc(C)c1 (stereo not drawn) | 13 min | > 48 µg/mL | > 240 | 0.9 µg/mL (≈ 1.69 µM) | > 59 | 11 min | 0.2 µg/mL (≈ 0.376 µM) | inactive | >960 mg/kg/day | >960 mg/kg/day
COc1cc(C)c2c(-c3ccc(C(F)(F)F)cc3)c(OC)cc(NC(C)CCCN)c2n1.O=C(O)CCC(=O)O (stereo not drawn) | > 60 min | 1.2 µg/mL | 0.54 | 1.3 µg/mL | 0.92 | > 60 min | 2.2 µg/mL | inactive | >480 mg/kg/day | >480 mg/kg/day
COc1cc(C)c2c(-c3ccc(Cl)c(Cl)c3)c(OC)cc(NC(C)CCCN)c2n1.O=C(O)CCC(=O)O (stereo not drawn) | > 60 min | 1.7 µg/mL | 0.58 | 1.2 µg/mL | 1.42 | > 60 min | 2.9 µg/mL | inactive | >480 mg/kg/day | 120 mg/kg/day
COc1cc(NC(C)CCCNC(=O)OC(C)(C)C)c2nc(C(F)(F)F)cc(C)c2c1-c1cccc(C(F)(F)F)c1 (stereo not drawn) | 18 min | > 48 µg/mL | > 39.7 | 2.8 µg/mL (≈ 4.78 µM) | > 17 | 18 min | 1.1 µg/mL (≈ 1.88 µM) | inactive | >960 mg/kg/day | >960 mg/kg/day
COc1cc(NC(C)CCCN)c2ncccc2c1 (stereo not drawn) [PRIMAQUINE] | > 60 min | 38.7 µg/mL (≈ 149 µM) | 18.4 | 0.9 µg/mL (≈ 3.47 µM) | 43 | 21 min | 2.1 µg/mL (≈ 8.1 µM) |  | 60 mg/kg/day | <120 mg/kg/day
COc1cc(NC(C)CCCN)c2nc(C(F)(F)F)cc(C)c2c1-c1ccc(C(F)(F)F)cc1.O=C(O)CCC(=O)O (stereo not drawn) | > 60 min | 10.1 µg/mL | 5.94 | 0.8 µg/mL | 12.6 | > 60 min | 1.7 µg/mL |  |  | 
COc1cccc(-c2c(OC)cc(NC(C)CCCN)c3nc(OC)cc(C)c23)c1.O=C(O)CCC(=O)O (stereo not drawn) | > 60 min | 3.1 µg/mL | 1.11 | 0.8 µg/mL | 3.87 | > 60 min | 2.8 µg/mL | inactive | >480 mg/kg/day | >480 mg/kg/day
